Active and inactive are the calls of the source. No cut-off for these calls is given here.
Columns and labels:
Homo sapiens = species on record: Homo sapiens; assay: Binding affinity to cysteine-269 residue of human protein phosphatase 2A catalytic subunit at 0.6 uM after 2 hrs by MALDI-TOF MS analysis
In short: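 Purified PP2A (0.5 unit) incubated with or without ligand at 0.6 in 25 mM Tris-HCl, 137 mM NaCl, pH 7.5, 30 °C, 2 h. Samples boiled in SDS loading buffer with DTT and run on 10% gel. PP2Ac band reduced with DTT, alkylated with acrylamide and trypsin-digested. Peptide masses (MALDI-TOF MS) compared with native PP2Ac to find the adduct-bearing fragment.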

[1] = Inhibition of protein phosphatase 1
[2] = Inhibition of protein phosphatase 2A

- Activity (Homo sapiens): Active
- IC50 [1]: 45 µM
- IC50 [2]: 1.5 nM
Structure (SMILES): C[C@@](O)(/C=C/[C@H]1CC=CC(=O)O1)[C@@H](C[C@@H](O)\C=C/C=C\C=C\CO)OP(=O)(O)O [FOSTRIECIN]

— ChEMBL document CHEMBL1152684 (Bioorg Med Chem, 2009)
